Results as given in ChEMBL document CHEMBL4765248, “Design, synthesis, biological evaluation and molecular docking study of novel thieno[3,2-d]pyrimidine derivatives as potent FAK inhibitors” (Eur J Med Chem, 2020).

What was measured:
Focal adhesion kinase 1 = Focal adhesion kinase 1 (Homo sapiens, UniProt Q05397); assay: Inhibition of N-terminal GST-fused human truncated FAK (376 to 1052 residues) expressed in baculovirus expression system using tyrosine kinase peptide as substrate measured after 50 mins in presence of ATP by homogenous time resolved flourescence assay
Focal adhesion kinase 1, sequence (Q05397 whole entry, the tested form may be a part): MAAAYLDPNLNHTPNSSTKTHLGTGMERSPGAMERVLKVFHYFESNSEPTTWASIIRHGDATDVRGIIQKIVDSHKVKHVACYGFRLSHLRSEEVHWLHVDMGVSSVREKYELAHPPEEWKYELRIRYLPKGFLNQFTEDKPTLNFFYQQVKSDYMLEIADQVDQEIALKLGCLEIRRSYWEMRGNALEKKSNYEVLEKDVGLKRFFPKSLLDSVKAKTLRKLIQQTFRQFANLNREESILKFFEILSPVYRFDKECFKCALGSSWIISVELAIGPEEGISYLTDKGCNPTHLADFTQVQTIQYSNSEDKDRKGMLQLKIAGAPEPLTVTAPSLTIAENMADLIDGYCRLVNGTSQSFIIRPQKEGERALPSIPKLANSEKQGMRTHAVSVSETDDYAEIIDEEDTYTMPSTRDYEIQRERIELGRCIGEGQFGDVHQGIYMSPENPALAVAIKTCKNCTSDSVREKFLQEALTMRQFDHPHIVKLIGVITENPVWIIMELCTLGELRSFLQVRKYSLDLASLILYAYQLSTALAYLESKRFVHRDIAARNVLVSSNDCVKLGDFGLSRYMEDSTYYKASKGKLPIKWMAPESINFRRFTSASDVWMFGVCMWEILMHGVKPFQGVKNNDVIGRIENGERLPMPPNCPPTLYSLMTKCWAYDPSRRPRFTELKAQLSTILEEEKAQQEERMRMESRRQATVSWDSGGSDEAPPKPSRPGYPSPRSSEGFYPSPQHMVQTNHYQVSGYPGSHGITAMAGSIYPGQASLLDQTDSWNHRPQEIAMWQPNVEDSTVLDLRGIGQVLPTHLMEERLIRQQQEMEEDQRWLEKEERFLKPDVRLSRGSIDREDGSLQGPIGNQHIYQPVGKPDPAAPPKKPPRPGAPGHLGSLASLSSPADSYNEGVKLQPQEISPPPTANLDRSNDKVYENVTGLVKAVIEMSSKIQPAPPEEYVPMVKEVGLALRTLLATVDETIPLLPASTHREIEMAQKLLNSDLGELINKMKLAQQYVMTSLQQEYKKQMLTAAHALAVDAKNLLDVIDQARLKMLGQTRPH

[1] = target: RAC-alpha serine/threonine-protein kinase (Homo sapiens) (UniProt P31749); assay: Inhibition of His-tagged human full length AKT1 expressed in baculovirus expression system at 1 uM by Selectscreen kinase assay
Procedure, shortened: (§1)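 Single-point screen at 1 μM final against a panel of 25 kinases using a commercial profiling service; mean of three independent experiments each run in triplicate.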

[2] = target: Tyrosine-protein kinase BTK (Homo sapiens) (UniProt Q06187); assay: Inhibition of His-tagged full length, recombinant human BTK expressed in baculovirus expression system at 1 uM by Selectscreen kinase assay; procedure, shortened: as §1
Tyrosine-protein kinase BTK (Homo sapiens), sequence (Q06187 whole entry): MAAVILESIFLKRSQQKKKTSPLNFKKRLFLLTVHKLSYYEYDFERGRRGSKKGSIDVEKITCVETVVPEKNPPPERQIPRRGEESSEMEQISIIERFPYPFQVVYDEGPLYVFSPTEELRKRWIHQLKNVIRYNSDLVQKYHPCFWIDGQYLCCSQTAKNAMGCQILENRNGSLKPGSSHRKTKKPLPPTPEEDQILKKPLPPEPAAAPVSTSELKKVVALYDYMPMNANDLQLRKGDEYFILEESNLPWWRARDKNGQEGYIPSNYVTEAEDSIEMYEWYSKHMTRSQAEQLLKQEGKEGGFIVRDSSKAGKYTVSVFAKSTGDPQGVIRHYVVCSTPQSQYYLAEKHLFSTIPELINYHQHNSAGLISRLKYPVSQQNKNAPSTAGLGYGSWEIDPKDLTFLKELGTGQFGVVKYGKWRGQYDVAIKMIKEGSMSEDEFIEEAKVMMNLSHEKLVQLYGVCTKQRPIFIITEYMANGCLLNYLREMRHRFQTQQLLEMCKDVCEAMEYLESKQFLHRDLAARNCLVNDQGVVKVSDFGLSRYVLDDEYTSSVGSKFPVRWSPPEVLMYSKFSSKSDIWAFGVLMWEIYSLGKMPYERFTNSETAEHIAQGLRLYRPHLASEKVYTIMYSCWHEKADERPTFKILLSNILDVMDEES

[3] = target: Serine/threonine-protein kinase B-raf (Homo sapiens) (UniProt P15056); assay: Inhibition of GST-tagged human full length BRAF expressed in baculovirus expression system at 1 uM by Selectscreen kinase assay; procedure, shortened: as §1
Serine/threonine-protein kinase B-raf (Homo sapiens), sequence (P15056 whole entry): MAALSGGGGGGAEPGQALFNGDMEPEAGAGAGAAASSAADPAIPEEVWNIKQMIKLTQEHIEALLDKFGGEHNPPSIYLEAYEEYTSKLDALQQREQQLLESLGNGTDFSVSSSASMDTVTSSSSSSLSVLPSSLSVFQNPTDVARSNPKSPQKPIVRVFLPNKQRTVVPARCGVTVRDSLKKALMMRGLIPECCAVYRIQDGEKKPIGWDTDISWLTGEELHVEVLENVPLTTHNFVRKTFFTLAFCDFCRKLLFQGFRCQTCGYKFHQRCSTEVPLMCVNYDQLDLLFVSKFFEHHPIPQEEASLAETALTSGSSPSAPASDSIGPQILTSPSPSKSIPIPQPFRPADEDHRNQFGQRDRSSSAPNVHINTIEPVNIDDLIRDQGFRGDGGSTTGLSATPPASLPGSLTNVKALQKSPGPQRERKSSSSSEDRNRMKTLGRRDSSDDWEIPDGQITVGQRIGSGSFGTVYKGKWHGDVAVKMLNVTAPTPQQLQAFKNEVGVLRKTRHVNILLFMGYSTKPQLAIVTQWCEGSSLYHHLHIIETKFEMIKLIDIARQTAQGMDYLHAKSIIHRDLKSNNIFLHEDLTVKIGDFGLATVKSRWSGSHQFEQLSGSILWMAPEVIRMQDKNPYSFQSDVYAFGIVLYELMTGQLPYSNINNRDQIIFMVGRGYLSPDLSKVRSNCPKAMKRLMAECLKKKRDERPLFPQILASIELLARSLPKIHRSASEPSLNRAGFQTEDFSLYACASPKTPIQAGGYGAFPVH

[4] = target: Calcium/calmodulin-dependent protein kinase kinase 2 (Homo sapiens) (UniProt Q96RR4); assay: Inhibition of GST-tagged full length human CAMKK2 expressed in baculovirus expression system at 1 uM by Selectscreen kinase assay
Calcium/calmodulin-dependent protein kinase kinase 2 (Homo sapiens), sequence (Q96RR4 2-588 limits assumed): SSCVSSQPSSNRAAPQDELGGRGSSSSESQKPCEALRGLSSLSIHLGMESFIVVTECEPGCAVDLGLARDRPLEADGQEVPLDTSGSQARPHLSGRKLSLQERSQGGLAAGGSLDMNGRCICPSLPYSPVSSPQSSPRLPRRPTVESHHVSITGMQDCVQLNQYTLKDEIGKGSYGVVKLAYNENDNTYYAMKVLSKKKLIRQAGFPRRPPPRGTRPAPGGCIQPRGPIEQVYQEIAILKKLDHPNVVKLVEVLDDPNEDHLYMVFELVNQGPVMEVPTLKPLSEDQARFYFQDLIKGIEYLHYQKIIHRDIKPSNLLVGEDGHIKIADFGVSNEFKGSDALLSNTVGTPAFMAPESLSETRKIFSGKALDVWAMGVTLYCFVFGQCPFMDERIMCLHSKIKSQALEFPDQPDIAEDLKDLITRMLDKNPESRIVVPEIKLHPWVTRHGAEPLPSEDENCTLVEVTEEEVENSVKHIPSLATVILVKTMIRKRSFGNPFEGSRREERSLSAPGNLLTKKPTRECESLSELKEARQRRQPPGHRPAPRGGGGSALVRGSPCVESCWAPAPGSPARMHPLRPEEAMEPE
Procedure, shortened: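 Commercial SelectScreen profiling panel of 25 kinases, test compound at 1 μM. Values are the mean of three independent experiments, each run in triplicate.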

[5] = target: Serine/threonine-protein kinase Chk1 (Homo sapiens) (UniProt O14757); assay: Inhibition of His-tagged full length human CHK1 expressed in baculovirus expression system at 1 uM by Selectscreen kinase assay; procedure, shortened: as §1
Serine/threonine-protein kinase Chk1 (Homo sapiens), sequence (O14757 whole entry): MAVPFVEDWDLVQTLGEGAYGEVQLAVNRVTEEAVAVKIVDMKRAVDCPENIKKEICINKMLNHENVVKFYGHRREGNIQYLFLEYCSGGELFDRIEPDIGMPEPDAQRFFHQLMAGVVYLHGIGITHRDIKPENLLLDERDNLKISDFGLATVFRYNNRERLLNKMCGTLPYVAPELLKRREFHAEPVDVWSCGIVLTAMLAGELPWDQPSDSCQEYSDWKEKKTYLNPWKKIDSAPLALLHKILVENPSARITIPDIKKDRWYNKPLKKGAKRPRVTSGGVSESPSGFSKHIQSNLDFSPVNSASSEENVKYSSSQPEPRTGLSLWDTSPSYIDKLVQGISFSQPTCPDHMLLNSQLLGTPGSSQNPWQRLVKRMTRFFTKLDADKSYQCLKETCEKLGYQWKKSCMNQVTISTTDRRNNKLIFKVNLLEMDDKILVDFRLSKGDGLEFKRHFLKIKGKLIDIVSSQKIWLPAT

[6] = target: Dual specificity mitogen-activated protein kinase kinase 1 (Homo sapiens) (UniProt Q02750); assay: Inhibition of His-tagged full length human MEK1 expressed in baculovirus expression system at 1 uM by Selectscreen kinase assay; procedure, shortened: as §1
Dual specificity mitogen-activated protein kinase kinase 1 (Homo sapiens), sequence (Q02750 whole entry): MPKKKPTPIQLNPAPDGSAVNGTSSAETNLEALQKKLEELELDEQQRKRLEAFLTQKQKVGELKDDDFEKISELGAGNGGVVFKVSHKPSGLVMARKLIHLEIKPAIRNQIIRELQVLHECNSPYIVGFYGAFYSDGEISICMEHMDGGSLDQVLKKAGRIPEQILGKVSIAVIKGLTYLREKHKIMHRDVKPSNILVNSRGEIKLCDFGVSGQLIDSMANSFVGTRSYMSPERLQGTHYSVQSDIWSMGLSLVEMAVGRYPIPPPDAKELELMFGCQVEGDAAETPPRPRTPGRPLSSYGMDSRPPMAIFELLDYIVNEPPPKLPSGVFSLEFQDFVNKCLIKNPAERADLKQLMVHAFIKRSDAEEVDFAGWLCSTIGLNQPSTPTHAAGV

[7] = target: MAP kinase-interacting serine/threonine-protein kinase 1 (Homo sapiens) (UniProt Q9BUB5); assay: Inhibition of GST-tagged full length human MKNK1 expressed in insect expression system at 1 uM by Selectscreen kinase assay; procedure, shortened: as §1
MAP kinase-interacting serine/threonine-protein kinase 1 (Homo sapiens), sequence (Q9BUB5 whole entry, looked up): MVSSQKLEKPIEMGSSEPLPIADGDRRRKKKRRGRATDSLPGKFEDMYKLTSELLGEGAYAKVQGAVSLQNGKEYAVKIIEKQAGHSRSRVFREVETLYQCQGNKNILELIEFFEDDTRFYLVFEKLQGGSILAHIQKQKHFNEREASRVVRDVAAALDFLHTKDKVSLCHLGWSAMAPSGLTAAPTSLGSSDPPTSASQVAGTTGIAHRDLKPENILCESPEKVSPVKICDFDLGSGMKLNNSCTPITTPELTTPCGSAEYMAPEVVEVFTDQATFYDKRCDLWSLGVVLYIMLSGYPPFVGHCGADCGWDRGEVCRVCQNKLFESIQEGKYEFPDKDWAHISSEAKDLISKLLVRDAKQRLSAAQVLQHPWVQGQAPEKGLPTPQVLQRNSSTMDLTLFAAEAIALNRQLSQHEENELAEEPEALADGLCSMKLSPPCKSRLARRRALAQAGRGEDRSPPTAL

[8] = target: Serine/threonine-protein kinase pim-1 (Homo sapiens) (UniProt P11309); assay: Inhibition of His-tagged full length recombinant human PIM1 expressed in baculovirus expression system at 1 uM by Selectscreen kinase assay; procedure, shortened: as §1
Serine/threonine-protein kinase pim-1 (Homo sapiens), sequence (P11309 whole entry, looked up): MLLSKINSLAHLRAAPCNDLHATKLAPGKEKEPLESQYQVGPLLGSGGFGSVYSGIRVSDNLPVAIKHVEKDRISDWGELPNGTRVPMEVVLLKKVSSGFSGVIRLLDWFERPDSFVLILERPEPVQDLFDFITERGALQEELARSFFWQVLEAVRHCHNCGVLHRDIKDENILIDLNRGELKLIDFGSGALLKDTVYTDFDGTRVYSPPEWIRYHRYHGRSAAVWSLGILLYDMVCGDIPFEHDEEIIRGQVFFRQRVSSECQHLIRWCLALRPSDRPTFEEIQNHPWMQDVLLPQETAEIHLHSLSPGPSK

MDA-MB-231 [9] = assay: Induction of apoptosis in human MDA-MB-231 cells assessed as necrotic cells at 0.1 uM incubated for 48 hrs by Annexin V-FITC/PI staining based flow cytometric analysis (reference value: 1.08%); type: functional
MDA-MB-231 [10] = assay: Induction of apoptosis in human MDA-MB-231 cells assessed as necrotic cells at 0.2 uM incubated for 48 hrs by Annexin V-FITC/PI staining based flow cytometric analysis (reference value: 1.08%); type: functional
MDA-MB-231 [11] = assay: Induction of apoptosis in human MDA-MB-231 cells assessed as viable cells at 0.4 uM incubated for 48 hrs by Annexin V-FITC/PI staining based flow cytometric analysis (reference value: 95.84%); type: functional; conditions: read-out: Activity
MDA-MB-231 [12] = assay: Induction of apoptosis in human MDA-MB-231 cells assessed as early apoptotic cells at 0.4 uM incubated for 48 hrs by Annexin V-FITC/PI staining based flow cytometric analysis (reference value: 1.58%); type: functional
MDA-MB-231 [13] = assay: Induction of apoptosis in human MDA-MB-231 cells assessed as late apoptotic cells at 0.4 uM incubated for 48 hrs by Annexin V-FITC/PI staining based flow cytometric analysis (reference value: 1.49%); type: functional
MDA-MB-231 [14] = assay: Induction of cell cycle arrest in human MDA-MB-231 cells assessed as accumulation of cells at G0/G1 phase at 0.2 uM measured after 48 hrs by PI staining based flow cytometry method (reference value: 43.43%); type: functional
MDA-MB-231 [15] = assay: Induction of cell cycle arrest in human MDA-MB-231 cells assessed as accumulation of cells at S phase at 0.2 uM measured after 48 hrs by PI staining based flow cytometry method (reference value: 39.17%); type: functional
MDA-MB-231 [16] = assay: Induction of cell cycle arrest in human MDA-MB-231 cells assessed as accumulation of cells at G0/G1 phase at 0.4 uM measured after 48 hrs by PI staining based flow cytometry method (reference value: 43.43%); type: functional
MDA-MB-231 [17] = assay: Induction of cell cycle arrest in human MDA-MB-231 cells assessed as accumulation of cells at S phase at 0.4 uM measured after 48 hrs by PI staining based flow cytometry method (reference value: 39.17%); type: functional
MDA-MB-231 [18] = assay: Induction of cell cycle arrest in human MDA-MB-231 cells assessed as accumulation of cells at G2/M phase at 0.4 uM measured after 48 hrs by PI staining based flow cytometry method (reference value: 17.40%); type: functional
MDA-MB-231 [19] = assay: Inhibition of cell migration in human MDA-MB-231 cells measured after 48 hrs by wound healing assay; type: functional, cell-based; conditions: dose 0.15-0.6 µM
Procedure, shortened: (§2)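 MDA-MB-231 cells (2×10^6/well) were grown to confluence and the monolayer was scratched with a pipette tip. Cells were washed with PBS, kept in serum-free medium and treated with DMSO or compound at 0.15, 0.3 or 0.6 μM for 48 h. Wound closure was photographed by inverted microscope at 24 and 48 h.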

MDA-MB-231 [20] = assay: Inhibition of cell migration in human MDA-MB-231 cells at 0.15 to 0.6 uM by wound healing assay; type: functional, cell-based; conditions: dose 0.15-0.6 µM, time 24-48 hrs, TDE = time-dependent effect; procedure, shortened: as §2
A549 [21] = assay: Antiproliferative activity against human A549 cells assessed as cell viability at 0.1 uM measured after 48 hrs by MTT assay (reference value: 100%); type: functional; conditions: read-out: Activity
A549 [22] = assay: Antiproliferative activity against human A549 cells assessed as cell viability at 0.1 uM measured after 72 hrs by MTT assay (reference value: 100%); type: functional; conditions: read-out: Activity
A549 [23] = assay: Antiproliferative activity against human A549 cells assessed as cell viability at 0.5 uM measured after 24 hrs by MTT assay (reference value: 100%); type: functional; conditions: read-out: Activity
A549 [24] = assay: Antiproliferative activity against human A549 cells assessed as cell viability at 0.5 uM measured after 48 hrs by MTT assay (reference value: 100%); type: functional; conditions: read-out: Activity
A549 [25] = assay: Antiproliferative activity against human A549 cells assessed as cell viability at 2.5 uM measured after 24 hrs by MTT assay (reference value: 100%); type: functional; conditions: read-out: Activity
MDA-MB-231 [26] = assay: Antiproliferative activity against human MDA-MB-231 cells assessed as cell viability at 2.5 uM measured after 24 hrs by MTT assay (reference value: 100%); type: functional; conditions: read-out: Activity
MDA-MB-231 [27] = assay: Antiproliferative activity against human MDA-MB-231 cells assessed as cell viability at 2.5 uM measured after 72 hrs by MTT assay (reference value: 100%); type: functional; conditions: read-out: Activity
MDA-MB-231 [28] = assay: Antiproliferative activity against human MDA-MB-231 cells assessed as reduction in cell viability measured after 24 to 72 hrs by MTT assay; type: functional, cell-based; conditions: dose 0.1-2.5 µM, time 24-72 hrs
MDA-MB-231 [29] = assay: Antiproliferative activity against human MDA-MB-231 cells assessed as reduction in cell viability at 0.1 to 2.5 uM by MTT assay; type: functional, cell-based; conditions: dose 0.1-2.5 µM, time 24-72 hrs, TDE = time-dependent effect

COc1ccccc1-c1csc2cnc(Nc3ccc(C(=O)NC4CCNCC4)c(F)c3)nc12 gave an IC50 (Focal adhesion kinase 1) of 0.0282 µM, an inhibition [1] of 15% and an inhibition [2] of 88%. For the same molecule, the inhibition [3] was 51%, the inhibition [4] was 77% and the inhibition [5] was 38%. It also gave an inhibition [6] of 27%, an inhibition [7] of 13% and an inhibition [8] of 3%. For the same molecule, the Activity (MDA-MB-231 [9]) was 2.97%, the Activity (MDA-MB-231 [10]) was 1.72% and the viability at 0.4 µM (MDA-MB-231 [11]) was 53.8%. It also gave an Activity (MDA-MB-231 [12]) of 15.61%, an Activity (MDA-MB-231 [13]) of 26.21% and an Activity (MDA-MB-231 [14]) of 51.4%. The Activity (MDA-MB-231 [15]) was 39.11%, the Activity (MDA-MB-231 [16]) was 56.27% and the Activity (MDA-MB-231 [17]) was 40.18%. For the same molecule, the Activity (MDA-MB-231 [18]) was 3.55%, the inhibition (MDA-MB-231 [19]) was “Dose-dependent effect” and the inhibition (MDA-MB-231 [20]) was “Tde”. For the same molecule, the viability at 0.1 µM (A549 [21]) was 78.7%, the viability at 0.1 µM (A549 [22]) was 66.9% and the viability at 0.5 µM (A549 [23]) was 79.1%. For the same molecule, the viability at 0.5 µM (A549 [24]) was 47.4%, the viability at 2.5 µM (A549 [25]) was 51.5% and the viability at 2.5 µM (MDA-MB-231 [26]) was 52.2%. The viability at 2.5 µM (MDA-MB-231 [27]) was 9.1%, the Activity (MDA-MB-231 [28]) was “Dose-dependent effect” and the Activity (MDA-MB-231 [29]) was “Tde”.
